In PubChem BioAssay one finds viability, differential viability (reversal) and inhibition data, which are given here for 13 compounds.

A short description of assay [1]: reduced viability of SK-BR-3 breast cancer cells – cell-based, 24 h, human, pilot screen (AID 572;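 active = viability at or below 10% of carrier control in both of two separate runs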;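 also: compound exposure lasted between 18 and 24 h rather than exactly 24 h; 100% = carrier-treated control wells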). Particulars: SK-BR-3 viability, CellTiter-Glo luminescence, at 10 µM, stronger effect = lower value.
Assay [2] can be described thus: HUVEC growth inhibition – cell-based, human, primary screen (AID 575).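 Also: 100% = median of untreated cell wells with 0.1% DMSO on each plate.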 To be noted: HUVEC proliferation, CellTiter-Glo luminescence, 72 h; at 10 µM; stronger effect = lower value. The gist of the method:
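System: primary human umbilical vein endothelial cells; Quantity: 1250 endothelial cells in each well; Buffer or medium: supplemented EBM, 2% fetal bovine serum; Doses: one dose, 10 µM final, 0.1% DMSO; Incubation: 72 h compound incubation; Technique: ATP-based CellTiter-Glo luminescent read; Evaluation: percent of median DMSO-control luminescence; Controls: vehicle and MePR control wells.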

A short description of assay [3]: H69AR cell proliferation blockers – human, duplicate replicates, primary screen (AID 580;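 active = viability at or under a set limit in both replicates, limit being median viability minus 3 SD, cut at about 48% in these data, passing the limit was not always enough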;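 also: 100% = mean luminescence of untreated wells and 0% = no signal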). Particulars: H69AR lung tumor cells viability, ATP luminescence, 72 h; at 10 µM; stronger effect = lower value.
A short description of assay [4]: MRP1 drug-resistance reversers in H69AR cells – cell-based, doxorubicin co-treatment, pilot screen (AID 601;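 active = viability loss from added drug above about 55%, and viability with drug at most 40%, in both replicates, limit read from the data, passing the limit was not always enough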). Particulars: CellTiter-Glo, 72 h, at 10 µM; for differential viability (reversal): stronger effect = higher value.
Assay [5] in a line: yeast transport mutant growth inhibition pilot in 384-well plates, post-Golgi transport modulator project (AID 636; in the data active = inhibition above about 31%). To be noted: absorbance 615 nm, about 18 h, stronger effect = higher value.
Assay [6] is described as follows: growth suppression of yeast trafficking mutant, preliminary HTS, modulators of trafficking downstream of Golgi apparatus project, 1536-format plate, OD 615 nm (AID 637; in the data active = inhibition above about 30%). Particulars: yeast transport mutant growth, absorbance 615 nm, 18 h; stronger effect = higher value.
The mark [7] stands for this setting: H69AR cells + 2 uM doxorubicin, measured here: viability with 2 uM doxorubicin, stronger effect = lower value.
Where [8] appears, read: H69AR cells, compound alone cytotoxicity.

Active and inactive are the calls of the source.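 The calls were made as follows, unless noted: active = viability at or below 30% in both replicate assays; inconclusive = viability at or below 30% in just one of the two assays; inactive = the rest.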

The viability is a read-out of living cells in per cent, often relative to untreated cells. By inhibition is commonly meant the change of the read-out against control, counted positive when it falls.

Take `CC1(C)CC(=O)C=C(NCc2ccncc2)C1`: the viability in assay [1] is 89% (inactive); in assay [2], 113% (inactive); in assay [3], 98.6% (inactive); in assay [4] (setting [7]), 125%; in assay [4] (setting [8]), 98.6%. For the same compound, the differential viability (reversal) in assay [4] (H69AR cells + 2 uM doxorubicin) is -26.3% (inactive). Also, the inhibition is -2.3% (inactive) in assay [5] and -3.45% (inactive) in assay [6].

As for `CN(C)CCCC1(c2ccc(F)cc2)OCc2cc(C#N)ccc21` (centres undefined), the viability in assay [1] was 79% (inactive); in assay [2], 73.3% (inactive); in assay [3] it was 103% (inactive); in assay [4] (setting [7]), 85.7%; in assay [4] (setting [8]), 103%. Further, the differential viability (reversal) in assay [4] (H69AR cells + 2 uM doxorubicin) was 17.6% (inactive). For the same compound, the inhibition was -1.56% (inactive) in assay [5] and -2.5% (inactive) in assay [6].

For `CCn1c(SCC(=O)Nc2ccc3c(c2)OCO3)nnc1-c1cnccn1`, the viability in assay [1] is 89% (inactive); in assay [2], 93.1% (inactive); in assay [3] it was 95.4% (inactive); in assay [4] (setting [7]), 89.7%; in assay [4] (setting [8]), 95.4%. In addition, the differential viability (reversal) in assay [4] (H69AR cells + 2 uM doxorubicin) was 5.74% (inactive). Besides, the inhibition was -5.62% (inactive) in assay [5] and -0.73% (inactive) in assay [6].

Regarding `COc1ccc(-c2ccc(-c3nnn(CC(C)=O)n3)cc2)cc1`, the viability was 118% (inactive) in assay [1]; 105% (inactive) in assay [2]; 76.9% (inactive) in assay [3]; 73.6% in assay [4] (setting [7]); 76.9% in assay [4] (setting [8]). Besides, the differential viability (reversal) in assay [4] (H69AR cells + 2 uM doxorubicin) was 3.31% (inactive). In addition, the values for the inhibition in assay [5] and in assay [6] were -4.16% (inactive) and -9.02% (inactive), respectively.

As to `O=C(Nc1ccccc1Cl)c1c(F)c(F)c(F)c(F)c1F`, the viability in assay [1] was 106% (inactive); in assay [2] it was 106% (inactive); in assay [3] it was 90.2% (inactive); in assay [4] (setting [7]) it was 97.8%; in assay [4] (setting [8]), 90.2%. Besides, the differential viability (reversal) in assay [4] (H69AR cells + 2 uM doxorubicin) was -7.56% (inactive). For the same compound, the inhibition in assay [5] was 3.15% (inactive); in assay [6] it was 7.09% (inactive).

For the compound `O=C(NCCCN1CCN(Cc2ccccc2)CC1)C1CCN(c2nnc(-n3cccc3)s2)CC1`, the viability in assay [1] was 118% (inactive); in assay [2], 97.1% (inactive); in assay [3], 88.7% (inactive); in assay [4] (setting [7]), 84.4%; in assay [4] (setting [8]), 88.7%. The differential viability (reversal) in assay [4] (H69AR cells + 2 uM doxorubicin) was 4.26% (inactive). The results for the inhibition in assay [5] and in assay [6] were -4.93% (inactive) and -1.82% (inactive), respectively.

Take `Cc1cc(C)n(C(C)n2nc(C)cc2C)n1`: the viability in assay [1] is 107% (inactive); in assay [2] it was 103% (inactive); in assay [3], 87.8% (inactive); in assay [4] (setting [7]) it was 78.8%; in assay [4] (setting [8]) it was 87.8%. Besides, in assay [4] (H69AR cells + 2 uM doxorubicin), the differential viability (reversal) is 9.01% (inactive). In addition, the inhibition in assay [5] was -7.87% (inactive); in assay [6], -0.91% (inactive).

As to `CC(C)CNS(=O)(=O)c1ccc(CCC(=O)NCc2ccco2)cc1`, the viability is 113% (inactive) in assay [1]; 88.6% (inactive) in assay [2]; 84.5% (inactive) in assay [3]; 87.7% in assay [4] (setting [7]); 84.5% in assay [4] (setting [8]). In assay [4] (H69AR cells + 2 uM doxorubicin), the differential viability (reversal) is -3.21% (inactive). For the same compound, the inhibition in assay [5] is -4.93% (inactive); in assay [6] it was 1.29% (inactive).

For `Cc1ccc(N2CCN(CCc3nc4cc(NS(C)(=O)=O)ccc4n3C)CC2)cc1`, the viability is 104% (inactive) in assay [1]; 110% (inactive) in assay [2]; 90.1% (inactive) in assay [3]; 86.4% in assay [4] (setting [7]); 90.1% in assay [4] (setting [8]). Besides, in assay [4] (H69AR cells + 2 uM doxorubicin), the differential viability (reversal) is 3.72% (inactive). For the same compound, the results for the inhibition in assay [5] and in assay [6] were -6.75% (inactive) and -5.74% (inactive), respectively.

Regarding `COc1ccc(C(=O)Nc2cccnc2)cc1C(=O)Nc1cccnc1`, the viability is 150% (inactive) in assay [1]; 79.9% (inactive) in assay [2]; 97.4% (inactive) in assay [3]; 94.6% in assay [4] (setting [7]); 97.4% in assay [4] (setting [8]). The differential viability (reversal) in assay [4] (H69AR cells + 2 uM doxorubicin) is 2.72% (inactive). For the same compound, the values for the inhibition in assay [5] and in assay [6] were 7.53% (inactive) and -3% (inactive), respectively.

For the compound `O=C1CC(c2ccccc2)NC(=O)N1` (centres undefined), the viability in assay [1] was 78% (inactive); in assay [2], 105% (inactive); in assay [3] it was 98.8% (inactive); in assay [4] (setting [7]) it was 96.1%; in assay [4] (setting [8]), 98.8%. Besides, the differential viability (reversal) in assay [4] (H69AR cells + 2 uM doxorubicin) was 2.63% (inactive). Besides, the inhibition was -7.26% (inactive) in assay [5] and -0.36% (inactive) in assay [6].

As to `N#Cc1c(N2CCOCC2)nc(N2CCCCC2)c2c1CCN(C1CCCCC1)C2`, the viability in assay [1] is 92% (inactive); in assay [2], 101% (inactive); in assay [3], 89.2% (inactive); in assay [4] (setting [7]) it was 71.6%; in assay [4] (setting [8]), 89.2%. Besides, the differential viability (reversal) in assay [4] (H69AR cells + 2 uM doxorubicin) is 17.5% (inactive). Moreover, the inhibition in assay [5] is -1.22% (inactive); in assay [6], -1.82% (inactive).

In the case of `Cc1ccc2c(c1)CCCN2C(=O)c1ccc2c(c1)OCO2`, the viability was 48% (inactive) in assay [1]; 108% (inactive) in assay [2]; 101% (inactive) in assay [3]; 110% in assay [4] (setting [7]); 101% in assay [4] (setting [8]). For the same compound, in assay [4] (H69AR cells + 2 uM doxorubicin), the differential viability (reversal) was -8.85% (inactive). Moreover, the results for the inhibition in assay [5] and in assay [6] were -8.63% (inactive) and -6.18% (inactive), respectively.
